# According to ChEMBL document CHEMBL1130095, “Synthesis of analogs of 2-methoxyestradiol with enhanced inhibitory effects on tubulin polymerization and cancer cell growth” (J Med Chem, 1997):
# Key:
# [1] = tested on: HOP-62; assay: In vitro cytotoxicity value corresponding to 50% growth inhibition against HOP-62(non small cell lung) cell line.; format: functional; conditions: Homo sapiens
# [2] = tested on: UACC-62; assay: In vitro cytotoxicity value corresponding to 50% growth inhibition against UACC-62(melanoma) cell line.; format: functional; conditions: Homo sapiens
# [3] = tested on: DU-145; assay: The In vitro cytotoxicity value corresponding to 50% growth inhibition against DU-145 (prostate) cell line.; format: functional; conditions: Homo sapiens
# [4] = tested on: HCT-116; assay: In vitro cytotoxicity value corresponding to 50% growth inhibition against HCT116 (colon) cell line.; format: functional; conditions: Homo sapiens
# [5] = tested on: SN12C; assay: In vitro cytotoxicity value corresponding to 50% growth inhibition against SN12C (renal) cell line.; format: functional; conditions: Homo sapiens
# [6] = tested on: MDA-MB-435; assay: In vitro cytotoxicity value corresponding to 50% growth inhibition against MDA-MB-435 (breast) cell line.; format: functional; conditions: Homo sapiens
# [7] = molecular target: T1, Tubulin (Bos taurus, UniProt Q6B856+Q862L2+Q862F3); assay: Evaluated for inhibition of tubulin polymerization.; format: functional
# Summary of the method: (§1)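 Electrophoretically homogeneous bovine brain tubulin at 1.2 mg/mL (12 µM), preincubated at 26 °C with varying compound concentrations, then chilled on ice before GTP was added. Assembly was followed at 26 °C by turbidity at 350 nm, and the extent was read at 20 min. IC50 was derived graphically from at least two independent assays.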
# [8] = tested on: OVCAR-3; assay: In vitro cytotoxicity value corresponding to 50% growth inhibition against OVCAR-3 (ovarian) cell line.; format: functional; conditions: Homo sapiens
# [9] = tested on: Panel (Carcinoma cell lines); assay: Mean graph midpoint for growth inhibition of all human cancer cell lines; format: functional
# [10] = molecular target: Tubulin beta chain (Bos taurus) (UniProt Q6B856); assay: Evaluated for % inhibition of colchicine binding to tubulin.; parameters: concentration or dose not given beside the values; conditions: concentration not given here
# Summary of the method: (§2)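 Mixtures held 1.0 µM bovine brain tubulin (0.1 mg/mL), 5.0 µM [³H]colchicine and 50 µM inhibitor, incubated 10 min at 37 °C. Bound-colchicine inhibition is given as percent, from triplicate samples in each experiment.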
# [11] = tested on: SF-539; assay: The In vitro cytotoxicity corresponding to 50% growth inhibition against […] (central nervous system) cell line.; format: functional; conditions: Homo sapiens
# [12] = molecular target: Estrogen receptor (Rattus norvegicus) (UniProt P06211+Q62986); assay: Relative binding affinity for estrogen receptor using a tritium labeled estrogen as the tracer and immature rat uterine cytosol; format: protein assay; conditions: Uterus
# Summary of the method: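 Competitive radiometric binding with a tritiated estrogen tracer and immature rat uterine cytosol as receptor source, incubated at 0 °C for 18 or 20 h. […] Coefficient of variation between replicate experiments is typically below 30%.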
# [13] = molecular target: T1, Tubulin; assay: The compound was evaluated for inhibition of tubulin polymerization, which is purified from bovine brain; format: functional; summary of the method: as §1
# [14] = molecular target: Tubulin (Bos taurus) (UniProt Q6B856+Q862L2+Q862F3); assay: The compound was evaluated for inhibition of colchicine binding to tubulin.; format: protein assay; conditions: concentration not given here; summary of the method: as §2
# [15] = tested on: HCT-116; assay: The In vitro cytotoxicity value is the concentration of the compound corresponding to 50% growth inhibition againstHCT-116 (colon) cell line.; format: functional; conditions: Homo sapiens
# [16] = tested on: HOP-62; assay: The In vitro cytotoxicity value is the concentration corresponding to 50% growth inhibition against HOP-62 (non small cell lung) cell line.; format: functional; conditions: Homo sapiens
# Tubulin beta chain (Bos taurus), sequence (Q6B856 whole entry): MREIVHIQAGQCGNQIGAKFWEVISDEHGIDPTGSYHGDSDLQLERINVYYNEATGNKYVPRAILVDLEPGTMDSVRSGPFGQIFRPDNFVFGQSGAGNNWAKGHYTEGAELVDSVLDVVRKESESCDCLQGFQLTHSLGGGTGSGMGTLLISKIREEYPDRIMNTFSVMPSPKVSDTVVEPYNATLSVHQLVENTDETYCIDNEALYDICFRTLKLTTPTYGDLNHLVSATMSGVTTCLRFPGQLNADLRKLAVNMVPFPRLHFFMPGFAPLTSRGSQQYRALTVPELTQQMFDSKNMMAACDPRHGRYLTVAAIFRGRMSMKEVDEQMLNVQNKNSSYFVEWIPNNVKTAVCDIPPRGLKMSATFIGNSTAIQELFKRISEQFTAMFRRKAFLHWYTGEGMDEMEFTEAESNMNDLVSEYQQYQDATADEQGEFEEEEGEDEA
SMILES,GI50 [1],GI50 [2],GI50 [3],GI50 [4],GI50 [5],GI50 [6],IC50 [7],GI50 [8],GI50 [9],inhibition [10],GI50 [11],relative binding affinity (RBA) [12],IC50 [13],inhibition [14],GI50 [15],GI50 [16]
CCOc1cc2c(cc1O)C(N)C[C@@H]1[C@@H]2CC[C@]2(C)[C@@H](O)CC[C@@H]12 (stereo partly drawn),26000 nM,19000 nM,> 100000 nM,40000 nM,59000 nM,16000 nM,> 40000 nM,45000 nM,40000 nM,,,,,,,
CC#Cc1cc2c(cc1O)CC[C@@H]1[C@@H]2CC[C@]2(C)[C@@H](O)CC[C@@H]12,1700 nM,500 nM,3600 nM,480 nM,6900 nM,130 nM,4800 nM,340 nM,1700 nM,11%,950 nM,,,,,
CCOc1cc2c(cc1O)/C(=N\NS(=O)(=O)c1ccc(C)cc1)C[C@@H]1[C@@H]2CC[C@]2(C)[C@@H](O)CC[C@@H]12,5100 nM,,15000 nM,6700 nM,12000 nM,,> 40000 nM,3200 nM,6200 nM,,3500 nM,,,,,
CC(=O)Oc1cc2c(cc1OC(C)=O)[C@H]1CC[C@]3(C)[C@@H](OC(C)=O)CC[C@H]3[C@@H]1CC2,4800 nM,2500 nM,3200 nM,5100 nM,5100 nM,320 nM,> 40000 nM,6400 nM,3700 nM,,3500 nM,,,,,
CCOc1cc2c(cc1O)/C(=N\O)C[C@@H]1[C@@H]2CC[C@]2(C)[C@@H](O)CC[C@@H]12,11 nM,17 nM,26 nM,11 nM,21 nM,10 nM,,17 nM,79 nM,,13 nM,< 0.001,1100 nM,63%,,
CCOc1cc2c(cc1O)[C@@H](O)C[C@@H]1[C@@H]2CC[C@]2(C)[C@@H](O)CC[C@@H]12,,280 nM,710 nM,350 nM,660 nM,5400 nM,2900 nM,350 nM,830 nM,12%,,,,,,
CCOc1cc2c(c(OCC)c1O)CC[C@@H]1[C@@H]2CC[C@]2(C)[C@@H](O)CC[C@@H]12,1300 nM,,3300 nM,800 nM,4800 nM,200 nM,8800 nM,90 nM,2700 nM,1.5%,,,,,,
CCOc1cc2c(cc1O)CC[C@@H]1[C@@H]2CC[C@]2(C)[C@@H](OS(=O)O[C@H]3CC[C@H]4[C@@H]5CCc6cc(O)c(OCC)cc6[C@H]5CC[C@]34C)CC[C@@H]12,830 nM,1300 nM,1100 nM,490 nM,2600 nM,220 nM,5900 nM,270 nM,1100 nM,24%,570 nM,,,,,
CC(=O)Oc1cc2c(cc1OCC(F)(F)F)[C@H]1CC[C@]3(C)[C@@H](OC(C)=O)CC[C@H]3[C@@H]1CC2=O,20000 nM,18000 nM,20000 nM,21000 nM,20000 nM,18000 nM,> 40000 nM,24000 nM,20000 nM,,23000 nM,,,,,
C[C@]12CC[C@@H]3c4cc(OCC(F)(F)F)c(O)cc4/C(=N\O)C[C@H]3[C@@H]1CC[C@@H]2O,17 nM,15 nM,49 nM,31 nM,45 nM,10 nM,,16 nM,66 nM,,21 nM,0.007,2300 nM,28%,,
CCOc1cc2c(cc1O)/C(=N\N)C[C@@H]1[C@@H]2CC[C@]2(C)[C@@H](O)CC[C@@H]12,1200 nM,880 nM,17000 nM,2100 nM,17000 nM,6500 nM,4300 nM,5400 nM,4200 nM,9.6%,2800 nM,,,,,
C[C@]12CC[C@@H]3c4cc(OCC(F)(F)F)c(O)cc4CC[C@H]3[C@@H]1CC[C@@H]2O,12000 nM,2300 nM,7000 nM,3200 nM,4500 nM,280 nM,1500 nM,460 nM,2600 nM,11%,1400 nM,,,,,
CCOc1cc2c(cc1O)C(=O)C[C@@H]1[C@@H]2CC[C@]2(C)[C@@H](O)CC[C@@H]12,30 nM,10 nM,170 nM,20 nM,180 nM,< 10 nM,4100 nM,630 nM,130 nM,19%,710 nM,,,,,
C[C@]12CC[C@@H]3c4cc(Br)c(O)c(Br)c4CC[C@H]3[C@@H]1CC[C@@H]2O,,17000 nM,40000 nM,,28000 nM,27000 nM,> 40000 nM,17000 nM,25000 nM,,21000 nM,,,,20000 nM,
Cc1cc2cc3c(cc2o1)CC[C@@H]1[C@@H]3CC[C@]2(C)[C@@H](O)CC[C@@H]12,,16000 nM,17000 nM,510 nM,16000 nM,23000 nM,> 40000 nM,18000 nM,14000 nM,,14000 nM,,,,,19000 nM
CCOc1cc2c(cc1O)CC[C@@H]1[C@@H]2CC[C@]2(C)[C@@H](O)CC[C@@H]12,18 nM,16 nM,65 nM,26 nM,39 nM,< 10 nM,1300 nM,16 nM,76 nM,51%,14 nM,,,,,
CCOc1cc2c(cc1O)C=CC1C2CC[C@@]2(C)C1CC[C@@H]2O (stereo partly drawn),3900 nM,4800 nM,2100 nM,1100 nM,4600 nM,340 nM,4400 nM,1900 nM,3800 nM,8.6%,2000 nM,,,,,
COc1cc2c(cc1O)CC[C@@H]1[C@@H]2CC[C@]2(C)[C@@H](O)CC[C@@H]12 [2-METHOXYESTRADIOL],,360 nM,1800 nM,,950 nM,80 nM,3100 nM,210 nM,1300 nM,19%,320 nM,0.245,,,470 nM,700 nM
CCOc1cc2c(cc1O)CC[C@@H]1[C@@H]2CC[C@]2(C)[C@@H](N)CC[C@@H]12.Cl,11000 nM,3600 nM,1900 nM,3200 nM,5200 nM,1700 nM,> 40000 nM,1300 nM,3300 nM,,4000 nM,,,,,
CCOc1cc2c(cc1O)/C(=N\OC)C[C@@H]1[C@@H]2CC[C@]2(C)[C@@H](O)CC[C@@H]12,110 nM,52 nM,330 nM,49 nM,390 nM,29 nM,,26 nM,270 nM,,,< 0.001,1400 nM,34%,,
